# Compound activity from PubChem.
# Compounds with a hit are over-represented: about 3% of the library has one in this group of screens.
# CHRM4 agonist = CHRM4 agonism in calcium assay; P08173; CHO-K1 hM4/Gqi5, Fluo-8 calcium fluorescence; vehicle 0%, full acetylcholine response 100%; activation, % at 3 µM; 360,000 compounds, 0.14% hits;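 active = activation above the run mean over all test wells plus 3 SD, cut at about 32% in these data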;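 note: peak over basal fluorescence ratio per well then scaled between controls; 0% = DMSO wells and 100% = acetylcholine at EC100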
# Target sequence (P08173 whole entry, looked up): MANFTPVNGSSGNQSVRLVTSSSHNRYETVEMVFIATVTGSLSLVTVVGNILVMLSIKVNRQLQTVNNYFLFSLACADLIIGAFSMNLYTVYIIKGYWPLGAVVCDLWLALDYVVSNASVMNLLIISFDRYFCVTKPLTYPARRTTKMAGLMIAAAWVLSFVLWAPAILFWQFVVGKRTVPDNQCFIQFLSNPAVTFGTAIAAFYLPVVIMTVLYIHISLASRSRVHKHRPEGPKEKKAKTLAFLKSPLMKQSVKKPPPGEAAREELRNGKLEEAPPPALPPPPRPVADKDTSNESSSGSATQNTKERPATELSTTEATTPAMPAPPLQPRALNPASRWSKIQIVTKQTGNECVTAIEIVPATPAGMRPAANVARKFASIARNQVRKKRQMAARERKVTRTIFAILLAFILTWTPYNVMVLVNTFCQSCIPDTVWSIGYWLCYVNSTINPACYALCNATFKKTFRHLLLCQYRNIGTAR
# CHRM4 PAM = potentiates acetylcholine response at human M4 receptor; 360,000 compounds, 0.4% hits; CHO-K1 hM4/Gqi5, Fluo-8 calcium fluorescence, ACh EC20; 0% = ACh EC20, 100% = maximal ACh; activation, % at 3 µM; P08173;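 active = activation above its plate's cutoff, the mean activation of sample wells plus 3 SD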
# TAAR1 agonist = human TAAR1 agonism; CHO RD-HGA16 TAAR1, Fluo-8 calcium fluorescence; vehicle wells 0%, saturating PEA agonist 100%; activation, % at 3 µM; AID 624467; Q96RJ0; 360,000 compounds, 0.99% hits;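 active = activation above the mean activation of all test compounds in the run plus 3 SD, cut at about 38% in these data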
#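 Signal – calcium-sensitive Fluo-8 signal, excitation 470-495, emission 515-575 nm · System – RD-HGA16 (CHO) cells co-expressing Gα16 and hTAAR1 · Incubation – 17-24 h seeding, 75 min 37 °C dye, 30 min RT · Compound dosing – 3 µM single concentration · Repeats – no replicates (n 1)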
# CHRM4 antagonist = blocks acetylcholine activation of human M4 receptor; CHO-hM4 cells, ACh EC80, Fluo-8 calcium fluorescence; 360,000 compounds, 0.73% hits; inhibition, % at 3 µM; P08173;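 active = inhibition above its plate's cutoff, the mean inhibition of sample wells plus 3 SD, cut at about 27% in these data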;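 note: 0% = acetylcholine EC80 with DMSO and 100% = DMSO without agonist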
# TAAR1 antagonist = antagonists of human TAAR1; Q96RJ0; CHO RD-HGA16 TAAR1, Fluo-8 calcium fluorescence, antagonist; inhibition, % at 3 µM; 360,000 compounds, 1.5% hits;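 active = inhibition above a per-plate cutoff, the mean inhibition of test compounds on that plate plus 3 SD, cut at about 49% in these data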;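 note: 0% = DMSO plus EC80 beta-PEA response and 100% = DMSO alone without agonist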
#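 Assay system: CHO-derived RD-HGA16 cells stably expressing human TAAR1 plus Gα16. Timing: 140 s kinetic read after compound, 140 s after agonist. Technique: kinetic Fluo-8 calcium fluorescence measurement. Measure: % inhibition of agonist calcium response.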
# * hit, by the source's call; nt = no result given.
SMILES,CHRM4 agonist,CHRM4 PAM,TAAR1 agonist,CHRM4 antagonist,TAAR1 antagonist
NC(=O)c1ccsc1NC(=O)COC(=O)c1cc(=O)[nH]c2ccccc12,13,-9,10,7,50*
FC(F)(F)c1cc(N2CCNCC2)c2ccccc2n1,0,-15,0,-6,-18
Cc1ccccc1OCC(=O)Nc1ccccc1NC(=O)c1ccco1,1,-5,-2,0,-2
CC1Cc2cc(-c3csc(NC(=O)Cc4cccs4)n3)ccc2N1S(C)(=O)=O (configuration not stated),17,-26,17,29*,61*
CCOc1ccc(N2C(=O)c3ccc(C(=O)OCc4c(C)noc4C)cc3C2=O)cc1,1,14,11,-11,-7
COc1ccc(N(CC(=O)Nc2ccc(S(=O)(=O)N3CCOCC3)cc2)S(=O)(=O)c2ccc(F)cc2)cc1,26,-10,20,23,51*
COC(=O)c1cc(S(=O)(=O)N2CCOCC2)ccc1Sc1ccccc1N,2,22*,2,-1,3
C[C@H]1CN([C@@H](C)CO)C(=O)Cc2cc(NC(=O)CCC(F)(F)F)ccc2O[C@H]1CN(C)S(=O)(=O)c1ccc(Cl)cc1,1,-15,13,36*,7
O=C(COC(=O)/C=C/c1ccccc1)Nc1ccc2c(c1)OCCO2,0,27*,4,-19,-3
O=C(COC(=O)c1cc(=O)[nH]c2ccccc12)NCc1cccs1,2,-7,1,3,-15
O=[N+]([O-])c1cc([N+](=O)[O-])c(Oc2ccc(F)cc2F)cc1NN1CCCCC1,3,27*,0,-16,9
CCCCOc1ccc(-c2nnn(CC(=O)Nc3ncc(CC(=O)OCC)s3)n2)cc1,15,3,42*,1,21
CC(C)[C@H](CO)N(Cc1cccc(F)c1)c1nc(Nc2cccc(Cl)c2)c2ncn(C(C)C)c2n1,10,8,53*,22,73*
O=C(N=Nc1c(O)[nH]c2c(Cl)cc(Cl)cc12)c1ccccc1O,nt,nt,2,nt,24
COc1ccccc1CCNC(=O)c1cc(-c2ccccn2)nc2ccccc12,7,-4,8,3,52*
COc1ccccc1-c1cc2nc(-c3ccccc3)cc(N3CCN(C(=O)c4ccco4)CC3)n2n1,3,1,0,-10,17
CSc1ccc(/C=N/NC(=O)CN2CCN(Cc3ccc(C)cc3)CC2)cc1,1,-18,7,42*,-31
CCN1/C(=C/c2ccc3cccc(C)c3[n+]2CC)Sc2ccccc21,10,-8,25,31*,29
Cc1cc(C(F)F)n2ncc(C(=O)NCCc3ccc(Cl)cc3)c2n1,5,-4,10,-4,2
O=C(/C=C/c1ccc(F)cc1)NC(=S)NNC(=O)c1cnccn1,1,13,2,30*,-53
CCCCCCSc1ccc(-c2nc3ccccn3c2NCCCC)cc1,0,-5,1,11,13
CCCNC(=O)C1(C)CCCN(C(=O)COc2ccc(C(C)(C)C)cc2)C1 (configuration not stated),2,4,10,-6,-2
CC1CCCCC12NC(=O)N(CC(=O)Nc1ccccc1F)C2=O (configuration not stated),1,22*,7,1,-33
CC(C)NC(=O)c1ccc(CN2CCC(Cc3ccccc3)CC2)cc1,1,-16,5,67*,-4
C=CCNC(=O)c1ccc(CN2CCC(Cc3ccccc3)CC2)cc1,2,-16,2,28*,1
SMILES,CHRM4 agonist,CHRM4 PAM,TAAR1 agonist,CHRM4 antagonist,TAAR1 antagonist
O=C(O)c1ccc(NC(=O)c2cn(-c3ccccc3)nc2-c2ccc(F)cc2)cc1,3,-17,5,7,59*
CCn1c(=O)c(C(=O)NNC(=O)c2ccccc2Cl)c(O)c2ccccc21,54*,2,54*,-7,15
CCN(CC)c1ccc(NC(=O)Nc2ccccc2)cc1,16,-16,25,-2,50*
CC1(C)OC(=O)C2=C(CC(CCc3ccccc3)OC2CCc2ccccc2)O1 (configuration not stated),nt,nt,0,nt,12
COc1ccccc1N1CCN(C(=O)c2cc3c(C)nc4ccccc4c3o2)CC1,19,-12,5,8,54*
CCCCNC(=O)C[C@H]1C[C@@]2(C(=O)OC)C(=C[C@H](C(C)(C)C)O[C@@H]2C)N(CCC2=CCCCC2)C1=O,nt,nt,-3,nt,-42
Cc1ccc2[nH]c(=O)c(CN(Cc3ccco3)S(=O)(=O)c3c(C)ccc4nsnc34)cc2c1,3,-3,16,-10,34
CC1(C)CC(=O)C2=C(C1)N(c1ccc(F)cc1)C(N)=C(C#N)C2c1cccs1 (configuration not stated),3,6,1,-13,-28
S=C(NCCc1ccc(Cl)cc1)Nc1ccc(Cl)cc1Cl,7,-16,2,9,49*
CC1(C)Cc2c(cnn2-c2ccccc2)C(=O)/C1=N\NC(=O)c1ccncc1,1,18*,19,2,-1
CSCCC(NC(=O)OCc1ccccc1)C(=O)NC(Cc1c[nH]c2ccccc12)C(=O)O (configuration not stated),nt,nt,1,nt,-28
COc1ccc(CCN(C(=O)/C=C/C(=O)O)C2CC(=O)N(c3ccccc3)C2=O)cc1 (configuration not stated),1,2,0,3,4
COc1ccc(F)cc1-c1cc(NC(C)=O)c2ncc(-c3cccc(C(F)(F)F)c3)n2c1,-1,-1,1,-8,42
Cc1cc(Br)c2nc(-c3cccc(Br)c3)c(Cc3cccc(Cl)c3)n2c1,nt,nt,-1,nt,-4
CC(C)N1CC(=O)N2CSCC2C1=O (configuration not stated),1,6,3,5,-17
Cc1cc(C)c(C2=NOC3c4ccccc4OCC23)c(C)c1 (configuration not stated),nt,nt,1,nt,-11
C[C@@]12C(=O)Nc3cc(Cl)ccc3C(=O)N1[C@H]1c3ccccc3OC[C@@H]1[C@@H]2c1ccccc1,3,-17,nt,33*,nt
O=C(c1nc[nH]c1C(=O)N1CCc2ccccc2C1)N1CCc2ccccc2C1,25,-6,38*,-7,48
COc1ccc(CNC(=O)Nc2ccc3c(c2)N(C)C(=O)CS3)cc1,5,7,5,-10,7
CCOC1=C2[C@@H](CN(S(=O)(=O)c3ccccc3C)[C@H]2c2ccc(Cl)cc2)[C@H]2C(=O)N(c3ccccc3)C(=O)[C@H]2C1,0,-5,1,0,-3
Cc1csc(-c2nc3ccccc3n2C(C(=O)NC(C)(C)C)c2ccccc2)c1 (configuration not stated),0,3,3,-8,-24
CC(=O)n1cc([C@H]2C=C(C(=O)Nc3ccccc3)O[C@@H](OCc3ccc(CO)cc3)C2)c2ccccc21,32,-4,nt,15,nt
Cn1cc(CC(=O)Nc2ccc(Nc3cccnc3)cc2)c2ccccc21,nt,nt,5,nt,5
